Assay results: ChEMBL document CHEMBL1772943, “Potent, selective, and orally available benzoisothiazolone phosphomannose isomerase inhibitors as probes for congenital disorder of glycosylation Ia” (J Med Chem, 2011)
In brackets after ≈: the same amount, converted by molar mass.

What was measured:
Phosphomannomutase 2 = molecular target: T1, Phosphomannomutase 2 (Homo sapiens, UniProt O15305); assay: Inhibition of human purified PMM2
T1 sequence (O15305 whole entry): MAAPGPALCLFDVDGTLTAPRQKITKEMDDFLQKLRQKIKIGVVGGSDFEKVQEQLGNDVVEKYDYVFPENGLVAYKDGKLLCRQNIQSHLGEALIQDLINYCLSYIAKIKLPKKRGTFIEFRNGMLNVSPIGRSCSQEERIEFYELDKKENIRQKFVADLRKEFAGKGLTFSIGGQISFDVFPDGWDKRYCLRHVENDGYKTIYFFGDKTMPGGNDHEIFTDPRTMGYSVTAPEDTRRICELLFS

[1] = Solubility of the compound at pH 7.4; assay type: physicochemical; conditions: buffer
[2] = Metabolic stability of the compound in mouse plasma assessed as compound remaining at 10 uM after 3 hrs by LC/MS/MS analysis; assay type: ADME, cell-free; conditions: read-out: Stability
In short: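 Fresh mouse plasma with test article at 10 μM, run in duplicate at 37 °C. Sampled at t=0 and t=3 h; % parent remaining quantified by LC/MS/MS.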

[3] = Metabolic stability of the compound in mouse liver microsomes assessed as compound remaining at 10 uM after 1 hr by LC/MS/MS analysis; assay type: ADME, Microsome; conditions: read-out: Stability
In short: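 Mouse liver microsomes at 0.5 mg/ml, test article at 10 μM, duplicate, 37 °C. Aliquots at t=0 and t=1 h; % parent remaining by LC/MS/MS. Positive control phenacetin conversion to acetaminophen; negative control NADPH-deficient mixture.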

[4] = molecular target: T2, Mannose-6-phosphate isomerase (Homo sapiens, UniProt P34949); assay: Inhibition of human purified phosphomannose isomerase
T2 sequence (P34949 whole entry): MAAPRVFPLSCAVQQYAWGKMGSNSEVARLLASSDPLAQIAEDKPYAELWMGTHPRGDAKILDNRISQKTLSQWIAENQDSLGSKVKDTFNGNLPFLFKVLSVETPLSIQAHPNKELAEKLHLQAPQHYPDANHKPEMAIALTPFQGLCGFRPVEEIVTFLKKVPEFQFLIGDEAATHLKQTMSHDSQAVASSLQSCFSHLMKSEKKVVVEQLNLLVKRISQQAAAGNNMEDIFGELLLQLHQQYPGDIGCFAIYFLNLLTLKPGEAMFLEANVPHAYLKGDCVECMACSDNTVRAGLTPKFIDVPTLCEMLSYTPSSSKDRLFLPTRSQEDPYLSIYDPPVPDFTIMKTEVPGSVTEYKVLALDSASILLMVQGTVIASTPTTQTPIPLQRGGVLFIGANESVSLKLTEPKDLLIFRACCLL

HeLa = assay: Cytotoxicity against human HeLa cells at 12.5 to 100 uM after 2 hrs; assay type: cell-based
In short: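 HeLa cells at 70% confluency were preincubated with compound for 2 h at 37°C. They were then labelled with 50 μCi/mL ³H-mannose and 5 μCi/mL ³⁵S-Met/Cys for 1 h at 37°C, washed, and lysed in 10 mM Tris pH 7.4 with 1% NP-40. Proteins were precipitated with 10% TCA. ³⁵S incorporation read protein synthesis and toxicity; DMSO-treated cells served as the reference.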

Liver = assay: Metabolic stability of the compound in rat liver S9 fraction at 10 uM after 2 hrs by LCMS analysis in presence of GSH transferase; assay type: ADME, subcellular; conditions: s9, 2 h
In short: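 The reaction was quenched by acetonitrile precipitation, and the supernatant was dried and reconstituted. Positive-ion electrospray LCMS tracked parent compound and GSH conjugates. Run in triplicate, with diclofenac as positive control.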

[5] = Cmax in C57BL/6 mouse at 20 mg/kg, po; assay type: ADME, organism-based; design: dose 20 mg/kg, route oral; conditions: in vivo
In short: (§1)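 C57BL/6 mice, n=3 per dose, given single oral dose of 20 mg/kg (5 mg/kg IV arm run in parallel). Animals sacrificed for blood at 0.5, 1, 2, 4 and 6 hr after oral dosing; plasma separated by centrifugation, stored at -20°C, extracted with 2-fold excess acetonitrile, vortexed 3 min, centrifuged 15 min (7500g), supernatant quantified by LCMS.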

[6] = AUC (0 to t) in C57BL/6 mouse at 20 mg/kg, po; assay type: ADME, organism-based; design: dose 20 mg/kg, route oral; conditions: plasma; in short: as §1
[7] = Half life in C57BL/6 mouse at 20 mg/kg, po; assay type: ADME, organism-based; design: dose 20 mg/kg, route oral; conditions: in vivo
In short: (§2)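 C57BL/6 mice, n=3 per dose, dosed 5 mg/kg IV and 20 mg/kg PO. Blood collected at PO 0.5, 1, 2, 4, 6 hr and IV 10 min, 0.5, 1, 2, 4, 6 hr. Plasma separated by centrifugation, stored at -20°C, extracted with 2-fold excess acetonitrile (vortex 3 min, 15 min at 7500g), supernatant analysed by LCMS.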

Mus musculus = assay: Oral bioavailability in C57BL/6 mouse at 20 mg/kg; assay type: ADME, organism-based; conditions: in vivo; in short: as §2
in vivo = conditions: C57BL/6, mouse, po, 20 mg/kg
[8] = Inhibition of human purified phosphomannose isomerase

Structure (SMILES) | IC50 (Phosphomannomutase 2) [µM] | IC50 [4] [µM] | further results
COc1cccc(-n2sc3ccccc3c2=O)c1 | > 10 | – | –
O=c1c2ccccc2sn1-c1ccc2ccccc2c1 | > 20 | – | –
Cc1ccccc1-n1sc2cc(F)ccc2c1=O | > 20 | – | –
Cc1ccc(C)c(-n2sc3cc(F)ccc3c2=O)c1 | – | 1 | solubility [1]: 22.5 µg/mL (≈ 82.3 µM); remaining at 3 h, 10 µM [2]: 48%; remaining at 1 h, 10 µM [3]: 82.3%
Cc1ccc(C)c(-n2sc3ccccc3c2=O)c1 | – | 6.6 | –
NC(=O)C1(NC(=O)CCCNc2ccc(Cl)cc2Cl)Cc2ccccc2C1 | – | 50 | –
CC(C)(C)c1ccc(-n2sc3ccccc3c2=O)cc1 | > 20 | – | solubility [1]: 2.5 µg/mL (≈ 8.82 µM); remaining at 3 h, 10 µM [2]: 10%; remaining at 1 h, 10 µM [3]: 62%; Activity (HeLa): Non-toxic
O=c1c2ccccc2sn1-c1ccc(Cl)cc1 | > 20 | – | –
CCOC(=O)c1ccc(-n2sc3ccccc3c2=O)cc1 | > 20 | – | –
O=c1c2cc(F)ccc2sn1-c1ccccc1 | > 80 | – | solubility [1]: 3.8 µg/mL (≈ 15.5 µM); remaining at 3 h, 10 µM [2]: 99%; Stability (Liver): Stable; remaining at 1 h, 10 µM [3]: 85%; Activity (HeLa): Non-toxic; Cmax [5]: 162 nM; AUC(0-t) [6]: 0.305 µM·h; half-life [7]: 78 min; F (Mus musculus): 35%; Tmax (in vivo): 45 min
O=c1c2cc(F)ccc2sn1-c1ccccc1F | > 20 | – | –
Cc1ccc(C)c(-n2sc3ccc(F)cc3c2=O)c1 | – | – | solubility [1]: 11 µg/mL (≈ 40.2 µM); remaining at 1 h, 10 µM [3]: 81%
O=c1c2cc(F)ccc2sn1-c1ccc(Cl)cc1 | > 20 | – | –
O=c1c2ccccc2sn1-c1cccc(Cl)c1 | > 20 | – | –
NC(=O)C1(NC(=O)CCCOc2ccc(Cl)cc2Cl)Cc2ccccc2C1 | – | – | IC50 [8]: 40 µM
O=c1c2cc(F)ccc2sn1-c1cccc(F)c1 | > 20 | – | –
Cc1ccc(-n2sc3ccccc3c2=O)cc1 | > 20 | 5.2 | –
O=C1c2ccccc2SC1c1ccccc1 (stereo not drawn) | – | > 10 | –
Cc1ccc(C)c(N2Cc3ccccc3C2=O)c1 | – | > 10 | –
O=c1c2ccccc2sn1-c1cccc(C(F)(F)F)c1 | 13.9 | – | –
NC(=O)C1(NC(=O)CCCSc2ccc(Cl)cc2Cl)Cc2ccccc2C1 | – | 14 | –
O=c1c2ccccc2sn1-c1cccc(I)c1 | > 20 | – | –
CN(C)c1cccc(-n2sc3ccccc3c2=O)c1 | > 20 | – | –
Cc1cccc(-n2sc3ccccc3c2=O)c1 | > 20 | – | –
CN(C)c1ccc(-n2sc3ccccc3c2=O)cc1 | 13.3 | 1.9 | –
O=c1c2cc(F)ccc2sn1-c1ccc(F)cc1 | > 80 | – | –
O=c1c2ccccc2sn1-c1ccc(C(F)(F)F)cc1 | > 20 | > 20 | –
